Experimental data from ChEMBL document CHEMBL5244249, “Discovery of tofacitinib derivatives as orally active antitumor agents based on the scaffold hybridization strategy” (Eur J Med Chem, 2020).

Key:
[1] = system: MCF7; experiment: Antiproliferative activity against human MCF7 cells assessed as inhibition of cell growth incubated for 72 hrs by MTT assay; assay type: functional, cell-based; conditions: MCF7, 72 h
[2] = system: PC-9; experiment: Antiproliferative activity against human PC-9 cells assessed as inhibition of cell growth incubated for 72 hrs by MTT assay; assay type: functional, cell-based; conditions: PC-9, 72 h
[3] = system: MGC-803; experiment: Antiproliferative activity against human MGC-803 cells assessed as inhibition of cell growth incubated for 72 hrs by MTT assay; assay type: functional, cell-based; conditions: MGC-803, 72 h
Summary of the method: (§1)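 Antiproliferative screen in gastric cancer lines MGC-803, HGC-27 and BGC-823 by MTT assay; IC50 reported as mean ± SD.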

[4] = system: NCI-H1975; experiment: Antiproliferative activity against human NCI-H1975 cells assessed as inhibition of cell growth incubated for 72 hrs by MTT assay; assay type: functional, cell-based; conditions: NCI-H1975, 72 h
[5] = system: BGC-823; experiment: Antiproliferative activity against human BGC-823 cells assessed as inhibition of cell growth incubated for 72 hrs by MTT assay; assay type: functional, cell-based; conditions: BGC-823, 72 h; summary of the method: as §1
[6] = Cytotoxicity against human GES1 cells assessed as inhibition of cell growth incubated for 72 hrs by MTT assay; assay type: toxicity, cell-based
[7] = system: HGC-27; experiment: Antiproliferative activity against human HGC-27 cells assessed as inhibition of cell growth incubated for 72 hrs by MTT assay; assay type: functional, cell-based; conditions: HGC-27, 72 h; summary of the method: as §1

Row | Structure (SMILES) | IC50 [1] | IC50 [2] | IC50 [3] | IC50 [4] | IC50 [5] | IC50 at 72 h [6] | IC50 [7]
1 | C[C@@H]1CCN(C(=O)CC#N)C[C@@H]1N(C)c1ncnc2[nH]ccc12 [TOFACITINIB] | > 100 µM | > 100 µM | > 100 µM | > 100 µM |  |  | 
2 | CCCSc1nc2nc(C)cc(N3CC[C@@H](C)[C@@H](N(C)c4ncnc5[nH]ccc45)C3)n2n1 |  |  | 15.5 µM |  | 51.2 µM | 67.1 µM | 20.9 µM
3 | Cc1cc(N2CC[C@@H](C)[C@@H](N(C)c3ncnc4[nH]ccc34)C2)n2nc(SCCCc3ccccc3)nc2n1 |  |  | > 100 µM |  | > 100 µM | > 100 µM | > 100 µM
4 | Cc1cc(N2CC[C@@H](C)[C@@H](N(C)c3ncnc4[nH]ccc34)C2)n2nc(SCCc3ccccc3)nc2n1 |  |  | 6.19 µM |  | 28 µM | 66.2 µM | 11.8 µM
5 | Cc1cc(N2CC[C@@H](C)[C@@H](N(C)c3ncnc4[nH]ccc34)C2)n2nc(SCc3ccc(F)c(Cl)c3)nc2n1 |  |  | 52 µM |  | 98.9 µM | > 100 µM | > 100 µM
6 | Cc1cc(N2CC[C@@H](C)[C@@H](N(C)c3ncnc4[nH]ccc34)C2)n2nc(SCc3ccc(F)cc3)nc2n1 |  |  | 11.9 µM |  | 44.3 µM | 12.3 µM | 26 µM
7 | Cc1cc(N2CC[C@@H](C)[C@@H](N(C)c3ncnc4[nH]ccc34)C2)n2nc(SCC3CC3)nc2n1 |  |  | 9.54 µM |  | 36.5 µM | 27.9 µM | 21.4 µM
8 | Cc1nc2nc(SCc3ccc(Cl)cc3)nn2c(N2CC[C@@H](C)[C@@H](N(C)c3ncnc4[nH]ccc34)C2)c1C |  |  | 90.5 µM |  | > 100 µM | 99.2 µM | > 100 µM
9 | Cc1cc(N2CC[C@@H](C)[C@@H](N(C)c3ncnc4[nH]ccc34)C2)n2nc(SCc3ccccc3Br)nc2n1 |  |  | 27 µM |  | 81.1 µM | > 100 µM | 21.3 µM
10 | Cc1cc(N2CC[C@@H](C)[C@@H](N(C)c3ncnc4[nH]ccc34)C2)n2nc(SCc3ccccc3)nc2n1 |  |  | 5.87 µM |  | 14.3 µM | 67.2 µM | 13.9 µM
11 | Cc1cc(N2CC[C@@H](C)[C@@H](N(C)c3ncnc4[nH]ccc34)C2)n2nc(SCc3cc(=O)oc4c3ccc3ccccc34)nc2n1 |  |  | > 100 µM |  | > 100 µM | > 100 µM | > 100 µM
12 | O=c1[nH]cc(F)c(=O)[nH]1 [FLUOROURACIL] | 4.76 µM | 3.25 µM | 3.79 µM | 2.67 µM | 5.89 µM | 2.37 µM | 5.75 µM
13 | Cc1cc(N2CC[C@@H](C)[C@@H](N(C)c3ncnc4[nH]ccc34)C2)n2nc(SCC3CCCCC3)nc2n1 |  |  | 9.17 µM |  | 16.3 µM | 98.2 µM | 11.5 µM
14 | CCCCCc1c(C)nc2nc(SCc3ccc(Cl)cc3)nn2c1N1CC[C@@H](C)[C@@H](N(C)c2ncnc3[nH]ccc23)C1 |  |  | > 100 µM |  | 32.3 µM | > 100 µM | > 100 µM
15 | Cc1cc(N2CC[C@@H](C)[C@@H](N(C)c3ncnc4[nH]ccc34)C2)n2nc(SCc3nc4ccccc4[nH]3)nc2n1 |  |  | 21.2 µM |  | > 100 µM | 40.2 µM | > 100 µM
16 | COc1ccc(CSc2nc3nc(C)cc(N4CC[C@@H](C)[C@@H](N(C)c5ncnc6[nH]ccc56)C4)n3n2)cc1 |  |  | 15.2 µM |  | 69.9 µM | > 100 µM | 18.2 µM
17 | C#CCSc1nc2nc(C)cc(N3CC[C@@H](C)[C@@H](N(C)c4ncnc5[nH]ccc45)C3)n2n1 |  |  | 18.1 µM |  | 62.1 µM | > 100 µM | 35.1 µM
18 | Cc1cc(N2CC[C@@H](C)[C@@H](N(C)c3ncnc4[nH]ccc34)C2)n2nc(SCc3ccc(Cl)cc3)nc2n1 |  |  | 16 µM |  | 26.3 µM | > 100 µM | 18.4 µM
19 | Cc1cc(N2CC[C@@H](C)[C@@H](N(C)c3ncnc4[nH]ccc34)C2)n2nc(SCc3ccc([N+](=O)[O-])cc3)nc2n1 |  |  | 26.9 µM |  | 59.6 µM | 36.6 µM | 29.4 µM
20 | C[C@@H]1CCN(c2c3c(nc4ncnn24)CCC3)C[C@@H]1N(C)c1ncnc2[nH]ccc12 |  |  | 55.9 µM |  | > 100 µM | > 100 µM | 50.5 µM
21 | C[C@@H]1CCN(c2cc(-c3ccccc3)nc3ncnn23)C[C@@H]1N(C)c1ncnc2[nH]ccc12 |  |  | 84.9 µM |  | > 100 µM | > 100 µM | > 100 µM
22 | CCc1cc(N2CC[C@@H](C)[C@@H](N(C)c3ncnc4[nH]ccc34)C2)n2ncnc2n1 |  |  | 80.2 µM |  | 82.2 µM | > 100 µM | > 100 µM
23 | Cc1ccc(CSc2nc3nc(C)cc(N4CC[C@@H](C)[C@@H](N(C)c5ncnc6[nH]ccc56)C4)n3n2)cc1 |  |  | 5.86 µM |  | 69.5 µM | 82.5 µM | 15.2 µM
24 | Cc1cc(N2CC[C@@H](C)[C@@H](N(C)c3ncnc4[nH]ccc34)C2)n2nc(SCc3csc4ccc(Cl)cc34)nc2n1 |  |  | > 100 µM |  | > 100 µM | > 100 µM | > 100 µM
25 | Cc1cc(N2CC[C@@H](C)[C@@H](N(C)c3ncnc4[nH]ccc34)C2)n2nc(SCc3ccc(Br)cc3)nc2n1 |  |  | 4.02 µM |  | 28 µM | 55.6 µM | 19.5 µM
26 | Cc1cc(N2CC[C@@H](C)[C@@H](N(C)c3ncnc4[nH]ccc34)C2)n2nc(SCc3cc(Cl)ccc3Cl)nc2n1 |  |  | 9.85 µM |  | 18.9 µM | 87.5 µM | 19.2 µM
27 | C=CCSc1nc2nc(C)cc(N3CC[C@@H](C)[C@@H](N(C)c4ncnc5[nH]ccc45)C3)n2n1 |  |  | 32.5 µM |  | 40.9 µM | > 100 µM | 35.2 µM
28 | Cc1cc(N2CC[C@@H](C)[C@@H](N(C)c3ncnc4[nH]ccc34)C2)n2ncnc2n1 | 33.8 µM | 20.9 µM | 4.35 µM | 22.2 µM | 67.4 µM | 57.9 µM | 11.3 µM
